Experimental data published in ChEMBL document CHEMBL1147086, “Composite synthetic lethal identification of membrane traffic inhibitors” (Proc Natl Acad Sci U S A, 2007).
Calls of active or inactive are those of the source. The rule behind the calls is not given here.

Assays:
[1] = test system: Saccharomyces cerevisiae; assay: Toxicity against wild type yeast MDY326 assessed as 2 fold reduction of cell growth; assay type: organism-based; conditions: in vivo
Method in brief: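 Wild-type cells (pdr5Δ snq2Δ) grown 18–24 h at 30°C in YPD with serially diluted compound; OD490 read; value is concentration giving 2-fold growth inhibition versus DMSO.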

[2] = test system: Saccharomyces cerevisiae; assay: Growth inhibition of yeast MDY330 carrying temperature sensitive allele of clathrin heavy chain gene assessed as cell growth at 25 uM relative to wild-type; assay type: functional; set-up: scale not given: the % may be the effect or the level left
[3] = test system: Saccharomyces cerevisiae; assay: Effect on localization of chitin synthase Chs3p in CHS6 deficient yeast MDY335 assessed as induction of chitin bud scars at 25 uM by fluorescence microscopy; assay type: functional, organism-based
Method in brief: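 chs6Δ cells (pdr5Δ snq2Δ background) grown overnight at 30°C in YPD with 25 μM compound or DMSO; cells mixed 1:1 with 2.5 mM calcofluor white in YPD for 10 min, washed twice, chitin rings scored by fluorescence microscopy.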

[4] = test system: Saccharomyces cerevisiae; assay: Growth inhibition of wild type yeast MDY326 assessed as cell growth at 25 uM; assay type: functional; set-up: scale not given: the % may be the effect or the level left
Method in brief: (§1)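 Overnight cultures (pdr5Δ snq2Δ background) diluted to OD600 0.0003 in YPD, given serially diluted compound in 30-μl cultures, grown 18–24 h at 30°C humidified; OD490 read after vortexing; growth expressed as fold inhibition relative to the same strain with DMSO.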

[5] = test system: Saccharomyces cerevisiae; assay: Growth inhibition of gga1/2 deficient yeast MDY327 cells assessed as cell growth at 25 uM relative to wild-type; assay type: functional; set-up: scale not given: the % may be the effect or the level left
[6] = test system: Saccharomyces cerevisiae; assay: Growth inhibition of apl2/4 deficient yeast MDY334 cells assessed as cell growth at 25 uM relative to wild-type; assay type: functional; set-up: scale not given: the % may be the effect or the level left
[7] = test system: Saccharomyces cerevisiae; assay: Effect on maturation of alpha-factor2 in gga2delta containing yeast MDY380; assay type: functional, organism-based
Method in brief: (§2)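 Yeast grown at 30°C to OD600 0.2 in YPD with compound (25 μM) or DMSO, washed twice in SCMG containing 50 μM compound, pulse-labeled 10 min with [35S]methionine (50 μCi per OD600), chased 30 min in YPD, stopped with NaF/NaN3 (10 mM final); secreted α-factor immunoprecipitated from medium, resolved by SDS/PAGE and autoradiography; DMSO-treated and wild-type (MDY326) cells as reference.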

[8] = test system: Saccharomyces cerevisiae; assay: Effect on maturation of alpha-factor2 in yeast MDY330 carrying temperature sensitive allele of clathrin heavy chain gene; assay type: functional, organism-based; method in brief: as §2
[9] = test system: Saccharomyces cerevisiae; assay: Toxicity against wild type yeast MDY326 assessed as 2 fold reduction of cell growth at 130 uM; assay type: organism-based; conditions: in vivo
[10] = test system: Saccharomyces cerevisiae; assay: Toxicity against wild type yeast MDY326 assessed as 2 fold reduction of cell growth at 150 uM; assay type: organism-based; conditions: in vivo
Method in brief: (§3)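 Wild-type strain MDY326 (pdr5Δ snq2Δ) diluted to OD600 0.0003 in YPD, compound serially diluted into 30 μl cultures, grown 18–24 h at 30°C humidified; OD490 read after vortexing, normalized to untreated/DMSO wells; value is the concentration producing 2-fold growth inhibition.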

[11] = test system: Saccharomyces cerevisiae; assay: Toxicity against wild type yeast MDY326 assessed as 2 fold reduction of cell growth at 14 uM; assay type: organism-based; conditions: in vivo; method in brief: as §3
[12] = test system: Saccharomyces cerevisiae; assay: Inhibition of maturation of alpha-factor2 in gga2delta containing yeast MDY380 at 25 uM; assay type: functional, organism-based
Method in brief: (§4)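 Cells treated overnight with 25 μM compound or DMSO in YPD to OD600 0.2, washed in SCMG with 50 μM compound, labeled 10 min with [35S]methionine, chased 30 min; α-factor immunoprecipitated from medium, SDS/PAGE and autoradiography.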

[13] = test system: Saccharomyces cerevisiae; assay: Inhibition of maturation of alpha-factor2 in wild type yeast MDY326 at 25 uM; assay type: functional, organism-based; method in brief: as §4
[14] = test system: Saccharomyces cerevisiae; assay: Growth inhibition of wild type yeast MDY326 cells upto 300 uM; assay type: functional, organism-based; method in brief: as §1
[15] = test system: Saccharomyces cerevisiae; assay: Growth inhibition of AP1 deficient yeast MDY334 cells upto 300 uM; assay type: functional, organism-based; method in brief: as §1
[16] = test system: Saccharomyces cerevisiae; assay: Growth inhibition of gga1/2delta containing yeast MDY327; assay type: functional, organism-based; method in brief: as §1
[17] = test system: Saccharomyces cerevisiae; assay: Growth inhibition of gga1/2delta containing yeast MDY327 carrying wild type SNQ2 and PDR5 gene; assay type: functional, organism-based
[18] = test system: Saccharomyces cerevisiae; assay: Degradation of Ste3p receptor in wild type yeast MDY326 cells by pulse-chase immunoprecipitation; assay type: functional, organism-based
Method in brief: (§5)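 Cells grown at 30°C to OD600 0.2 in YPD with DMSO or compound, washed twice in SCMG containing 50 μM compound, pulse-labeled 10 min with [35S]methionine (50 μCi per OD600), chased in YPD; samples stopped with NaF/NaN3 (10 mM final) at set chase points; Ste3p immunoprecipitated from lysates, SDS/PAGE and autoradiography.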

[19] = test system: Saccharomyces cerevisiae; assay: Degradation of Ste3p receptor in gga2delta containing yeast MDY380 by pulse-chase immunoprecipitation; assay type: functional, organism-based; method in brief: as §5
[20] = test system: Saccharomyces cerevisiae; assay: Degradation of Ste3p receptor in yeast MDY330 carrying temperature sensitive allele of clathrin heavy chain gene by pulse-chase immunoprecipitation; assay type: functional, organism-based; method in brief: as §5
[21] = test system: Saccharomyces cerevisiae; assay: Effect on maturation of alkaline phosphatase in wild type yeast SEY6210 at 25 uM by pulse-chase immunoprecipitation; assay type: functional, organism-based
Method in brief: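 SEY6210 grown overnight with 25 μM compound or DMSO, pulse-labeled 5 min with [35S]methionine, chase started by adding yeast extract/cysteine/methionine; ALP immunoprecipitated from lysates at chase points; precursor and mature forms resolved by SDS/PAGE and autoradiography; apl6Δ strain run in parallel.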

[22] = test system: Saccharomyces cerevisiae; assay: Effect on maturation of carboxyl peptidase S in wild type yeast MDY326 assessed as delay in maturation at 25 uM by pulse-chase immunoprecipitation; assay type: functional
Method in brief: (§6)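 Cells grown overnight in YPD with 25 μM compound or DMSO, labeled 10 min with [35S]methionine, chase started by adding yeast extract/cysteine/methionine; CPS immunoprecipitated at chase points; precursor versus mature forms compared by SDS/PAGE and autoradiography.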

[23] = test system: Saccharomyces cerevisiae; assay: Prevention of maturation of carboxyl peptidase S in gga1/2 deficient yeast MDY327 assessed as delay in maturation at 25 uM by pulse-chase immunoprecipitation; assay type: functional, organism-based; method in brief: as §6
[24] = test system: Saccharomyces cerevisiae; assay: Toxicity against wild type yeast MDY326 assessed as 2 fold reduction of cell growth at 95 uM; assay type: organism-based; conditions: in vivo; method in brief: as §3

| Compound | Activity [2] | Activity [3] | Activity [4] | Activity [5] | Activity [6] | also measured |
| --- | --- | --- | --- | --- | --- | --- |
| C/C=C(\C)CN1CCN(c2ccc(C(=O)OCC)cc2)CC1 | – | – | – | – | – | Activity [1]: Non-toxic |
| CCN1CCN(c2ccc(C(C)=O)cc2F)CC1 | – | – | – | – | – | Activity [1]: Non-toxic |
| O=C1/C(=C/c2ccc(O)cc2)SC(=S)N1C1CCCCC1 | <50% | inactive | 70% | <50% | 50% | – |
| COc1ccc(CN2CCN(Cc3cc(Br)ccc3O)CC2)cc1 | – | – | – | – | – | Activity [7]: inactive; Activity [8]: inactive |
| CC(=O)c1ccc(N2CCN(CC3CCCC3)CC2)cc1 | – | – | – | – | – | Activity [9]: Toxic |
| CC(=O)c1ccc(N2CCN(CC3CC3)CC2)cc1 | – | – | – | – | – | Activity [1]: Non-toxic |
| CC(=O)c1ccc(N2CCN(CC3=CCCCC3)CC2)cc1 | – | – | – | – | – | Activity [10]: Toxic |
| CC1(C(=O)NC(=S)NNC(=O)c2cccnc2)CCCCC1 | 70% | inactive | 70% | <50% | 70% | – |
| CC(=O)c1ccc(N2CCN(Cc3ccccc3F)CC2)cc1 | – | – | – | – | – | Activity [10]: Toxic |
| CC(=O)c1ccc(N2CCN(Cc3ccccc3)CC2)cc1 | – | – | – | – | – | Activity [1]: Non-toxic |
| O=C1/C(=C\c2ccc(-c3cccc(Cl)c3)o2)SC(=S)N1CCS(=O)(=O)O | – | – | – | – | – | Activity [7]: inactive; Activity [8]: inactive |
| Cc1cc(S)n(-c2ccccc2)n1 | 50% | inactive | 70% | <50% | 50% | – |
| O=C(Nc1ccccc1)c1ccccc1/N=C/c1cc(Br)ccc1O | 70% | inactive | 70% | 50% | 50% | – |
| CC(=O)c1ccc(N2CCN(Cc3ccsc3)CC2)cc1 | – | – | – | – | – | Activity [1]: Non-toxic |
| Cc1cc(O)c(C(C)C)cc1NS(=O)(=O)c1ccc(Cl)cc1 | 70% | inactive | 70% | 50% | 70% | – |
| CCn1c2ccccc2c2cc(CNC3CCCC3)ccc21 | 70% | inactive | 70% | <50% | 70% | – |
| CC(=O)c1ccc(N2CCN(Cc3cccc(Cl)c3Cl)CC2)cc1 | – | – | – | – | – | Activity [11]: Toxic |

| Compound | Activity [2] | Activity [3] | Activity [4] | Activity [5] | Activity [6] | also measured |
| --- | --- | --- | --- | --- | --- | --- |
| CC(C)Cc1ccc(C(C)C(=O)N/N=C/c2ccc(N(C)C)cc2)cc1 (stereo not drawn) | 70% | inactive | 70% | <50% | 70% | – |
| O=C1NC(=O)/C(=C\c2cccc(Cl)c2Cl)S1 | 70% | inactive | 70% | 50% | 70% | – |
| COC(=O)Oc1c(Br)c(C)c2oc(=O)sc2c1Br | 70% | inactive | 70% | <50% | 70% | – |
| CC(=O)c1ccc(N2CCN(Cc3ccccc3C(F)(F)F)CC2)cc1 | – | – | – | – | – | Activity [1]: Non-toxic |
| COC(=O)c1ccccc1/N=C/c1c(O)c(Br)cc2oc3c(c12)CCCC3 | <50% | inactive | 70% | <50% | 50% | – |
| CC(=O)c1ccc(N2CCN(Cc3ccc(Cl)cc3)CC2)cc1 | – | – | – | – | – | Activity [1]: Non-toxic |
| CC(=O)c1ccc(N2CCN(Cc3cc(F)ccc3F)CC2)cc1 | 50% | Active | 70% | <50% | 70% | Activity [12]: Active; Activity [13]: inactive |
| CC(=O)c1ccc(N2CCN(Cc3cccc(F)c3F)CC2)cc1 | – | – | – | – | – | Activity [10]: Toxic |
| CC(=O)c1ccc(N2CCN(Cc3cccs3)CC2)cc1 | – | – | – | – | – | Activity [1]: Non-toxic |
| C/C=C(\C)CN1CCN(c2ccc(C(=O)O)cc2)CC1 | – | – | – | – | – | Activity [1]: Non-toxic |
| CC(=O)c1ccc(N2CCN(Cc3ccco3)CC2)cc1 | 50% | Active | 70% | 50% | 70% | Activity [14]: inactive; Activity [15]: inactive; Activity [12]: Active; Activity [13]: inactive |
| COc1ccc(CNC2C3CC4CC(C3)CC2C4)c2ccccc12 (stereo not drawn) | 70% | inactive | 70% | <50% | 70% | – |
| Cl.N=c1n(Cc2ccccc2)c2ccccc2n1CC(O)COc1ccccc1 (stereo not drawn) | 50% | inactive | 70% | <50% | 50% | – |
| c1ccc(CN2CCC(NCC(c3ccccc3)c3ccccc3)CC2)cc1 | 70% | inactive | 70% | <50% | 70% | – |
| C/C=C(\C)CN1CCN(c2ccc(C(C)=O)cc2)CC1 | 50% | Active | 70% | <50% | 70% | EC50 [16]: 4 µM; Activity [14]: inactive; Activity [15]: inactive; Activity [17]: Active; Activity [12]: Active; Activity [13]: inactive; Activity [18]: inactive; Activity [19]: inactive; Activity [20]: inactive; Activity [21]: inactive; Activity [22]: <2; Activity [1]: Non-toxic; Activity [23]: Active |
| O=C(N/N=C/c1c[nH]c2ccccc12)c1cc(-c2ccc(Cl)cc2)n[nH]1 | 70% | inactive | 70% | <50% | 70% | – |
| CC(=O)c1ccc(N2CCN(Cc3cccc(F)c3)CC2)cc1 | – | – | – | – | – | Activity [24]: Toxic |
